According to ChEMBL document CHEMBL1641520, “Design, synthesis, and biological evaluation of novel water-soluble N-mustards as potential anticancer agents” (Bioorg Med Chem, 2011):
Calls of active or inactive are those of the source. The calls are words filed in the database; no cut-off is given here.

Legend:
CCRF-CEM [1] = test: Selectivity ratio of IC50 for taxol-resistant human CCRF-CEM cells to IC50 for human CCRF-CEM cells; assay type: functional
CCRF-CEM [2] = test: Cytotoxicity against vinblastine-resistant human CCRF-CEM cells after 72 hrs by XTT assay; assay type: functional, cell-based
Method in brief: (§1)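 CCRF-CEM leukemia cells and their taxol- or vinblastine-resistant sublines given compound for 72 h. XTT read-out: after phenazine methosulfate–XTT, 6 h at 37 °C, absorbance at 450 and 630 nm. IC50 from median-effect analysis of dose-effect data at six or seven concentrations.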

HCT-116 = test: Cytotoxicity against human HCT116 cells after 72 hrs by SRB assay; assay type: functional, cell-based; conditions: HCT-116, 72 h
Method in brief: (§2)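 MX-1 breast and HCT-116 colon carcinoma cells exposed to compound for 72 h; growth measured by sulforhodamine B assay. IC50 from median-effect analysis of dose-effect data at six or seven concentrations.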

CCRF-CEM [3] = test: Selectivity ratio of IC50 for vinblastine-resistant human CCRF-CEM cells to IC50 for human CCRF-CEM cells; assay type: functional
CCRF-CEM [4] = test: Cytotoxicity against human CCRF-CEM cells after 72 hrs by XTT assay; assay type: functional, cell-based; method in brief: as §1
CCRF-CEM [5] = test: Cytotoxicity against taxol-resistant human CCRF-CEM cells after 72 hrs by XTT assay; assay type: functional, cell-based; method in brief: as §1
MX1 = test: Cytotoxicity against human MX1 cells after 72 hrs by SRB assay; assay type: functional, cell-based; conditions: MX1, 72 h; method in brief: as §2
[6] = Cytotoxicity against human CL1-0 cells after 72 hrs by alamar blue assay; assay type: functional, cell-based; conditions: CL1-0, 72 h
Method in brief: (§3)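 H1299, PC3, CL1-0, CL1-5 and MCF-7 cells exposed to compound for 72 h. Alamar blue added, then 6 h at 37 °C; absorbance at 570 and 600 nm. IC50 from median-effect analysis of dose-effect data at six or seven concentrations.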

[7] = Cytotoxicity against human CL1-5 cells after 72 hrs by alamar blue assay; assay type: functional, cell-based; conditions: CL1-5, 72 h; method in brief: as §3
PC-3 = test: Cytotoxicity against human PC3 cells after 72 hrs by alamar blue assay; assay type: functional, cell-based; conditions: PC-3, 72 h; method in brief: as §3
MCF7 = test: Cytotoxicity against human MCF7 cells after 72 hrs by alamar blue assay; assay type: functional, cell-based; conditions: MCF7, 72 h; method in brief: as §3
[8] = Cytotoxicity against human H1299 cells after 72 hrs by alamar blue assay; assay type: functional, cell-based; conditions: NCI-H1299, 72 h; method in brief: as §3
Nucleic Acid = test: Binding affinity to Escherichia coli plasmid EGFP-N1 DNA at 1 to 10 uM after 22 hrs by alkaline agarose gel shift assay; assay type: nucleic-acid assay
Method in brief: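 Purified pEGFP-N1 plasmid DNA (1500 ng) incubated with compound (1–20 µM) in 3 mM NaCl/1 mM sodium phosphate pH 7.4/1 mM EDTA for 2 h at 37 °C. Linearized with BamHI, ethanol-precipitated, denatured in 0.5 N NaOH-10 mM EDTA. Run on 0.8% alkaline agarose gel at 4 °C, 18 V for 22 h. Ethidium bromide stain; cross-linked double-stranded DNA scored against single-stranded DNA.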

Row | SMILES | Ratio IC50 (CCRF-CEM [1]) | IC50 (CCRF-CEM [2]) [nM] | IC50 (HCT-116) [nM] | Ratio IC50 (CCRF-CEM [3]) | IC50 (CCRF-CEM [4]) [nM] | IC50 (CCRF-CEM [5]) [nM] | IC50 (MX1) [nM] | IC50 [6] [nM] | IC50 [7] [nM] | IC50 (PC-3) [nM] | IC50 (MCF7) [nM] | IC50 [8] [nM] | Activity (Nucleic Acid)
1 | Cl.O=C(Nc1ccc(C(=O)NCCN2CCOCC2)cc1)Nc1ccc(N(CCCl)CCCl)cc1 | 27.1 | 29800 | 2740 | 16.8 | 730 | 19800 | 3390 |  |  |  |  |  | 
2 | Cl.O=C(Nc1ccc(N(CCCl)CCCl)cc1)Nc1cccc(C(=O)N2CCC(N3CCCCC3)CC2)c1 | 43.5 | 20000 | 810 | 71.6 | 280 | 12200 | 2240 | 6230 | 8090 | 3190 | 3090 | 11500 | 
3 | O=C(Nc1ccc(N(CCCl)CCCl)cc1)Nc1cccc(OCCN2CCCC2)c1 | 3.5 | 4200 |  | 12.1 | 350 | 1200 |  |  |  |  |  |  | 
4 | O=C(Nc1ccc(N(CCCl)CCCl)cc1)Nc1cccc(OCCN2CCCCC2)c1 | 3 | 730 | 270 | 3.8 | 190 | 570 | 190 | 2730 | 3250 | 1130 | 1820 | 1520 | 
5 | Cl.O=C(Nc1ccc(OCCN2CCOCC2)cc1)Nc1ccc(N(CCCl)CCCl)cc1 | 2.4 | 640 |  | 1.8 | 350 | 840 |  |  |  |  |  |  | 
6 | O=C(Nc1ccc(N(CCCl)CCCl)cc1)Nc1cccc(OCCN2CCOCC2)c1 | 1.8 | 1130 |  | 2.8 | 410 | 730 |  |  |  |  |  |  | 
7 | CN(C)CCCOc1cccc(NC(=O)Nc2ccc(N(CCCl)CCCl)cc2)c1 | 6.4 | 2370 |  | 7.4 | 320 | 2050 |  |  |  |  |  |  | 
8 | Cl.O=C(Nc1ccc(OCCN2CCCCC2)cc1)Nc1ccc(N(CCCl)CCCl)cc1 | 4.02 | 720 | 270 | 7.47 | 120 | 500 | 150 | 2870 | 4750 | 930 | 1240 | 1840 | Active
9 | CN(C)CCOc1cccc(NC(=O)Nc2ccc(N(CCCl)CCCl)cc2)c1 | 0.6 | 1480 |  | 1.1 | 1320 | 810 |  |  |  |  |  |  | 
10 | CN(C)CCOc1ccc(NC(=O)Nc2ccc(N(CCCl)CCCl)cc2)cc1.Cl | 7.6 | 1190 | 270 | 6.02 | 100 | 1500 | 280 | 4070 | 3010 | 1670 | 1250 | 4380 | 
11 | CN(C)CCCNC(=O)c1cccc(NC(=O)Nc2ccc(N(CCCl)CCCl)cc2)c1.Cl | 9.4 | 44000 | 850 | 151.8 | 290 | 21200 | 2330 |  |  |  |  |  | 
12 | CC[C@]1(O)C[C@@H]2CN(CCc3c([nH]c4ccccc34)[C@@](C(=O)OC)(c3cc4c(cc3OC)N(C)[C@H]3[C@@](O)(C(=O)OC)[C@H](OC(C)=O)[C@]5(CC)C=CCN6CC[C@]43[C@@H]65)C2)C1 [VINBLASTINE] | 106.2 |  |  | 679.5 | 0.7 | 80 |  |  |  |  |  |  | 
